Data reported in ChEMBL document CHEMBL1800054, “Thiazolides as novel antiviral agents. 1. Inhibition of hepatitis B virus replication” (J Med Chem, 2011).

Columns and labels:
Hepatitis B virus [1] = experiment: Antiviral activity against Hepatitis B virus infected in human HepG2(2.2.15) cells assessed as decrease in intracellular viral DNA measured 24 hrs after last dose; assay type: functional, organism-based; settings: HepG2 2.2.15, 24 h
Summary of the method: (§1)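 Confluent 2.2.15 cells (HepG2 line chronically producing HBV) in 96-well culture; nine consecutive daily doses of compound. HBV DNA (extracellular virion or intracellular replication intermediates) quantified by blot hybridization 24 hr after the last dose. Cytotoxicity measured by neutral red uptake 24 hr after the last dose.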

[2] = Selectivity index, ratio CC50 for human HepG2(2.2.15) cells to EC90 for decrease in extracellular viral DNA in Hepatitis B virus infected human HepG2(2.2.15) cells; assay type: toxicity; settings: read-out: Selectivity Index
Summary of the method: (§2)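 Ratio of CC50 to EC90 in confluent 2.2.15 cells treated with nine consecutive daily doses. Both read 24 hr after the last dose. CC50 = concentration halving neutral red uptake versus untreated cultures. EC values were run in triplicate.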

Hepatitis B virus [3] = experiment: Antiviral activity against Hepatitis B virus infected in human HepG2(2.2.15) cells assessed as decrease in extracellular viral DNA measured 24 hrs after last dose; assay type: functional, organism-based; settings: HepG2 2.2.15, 24 h; summary of the method: as §1
[4] = Selectivity index, ratio CC50 for human HepG2(2.2.15) cells to EC90 for decrease in intracellular viral DNA in Hepatitis B virus infected human HepG2(2.2.15) cells; assay type: toxicity, cell-based; settings: read-out: Selectivity Index; summary of the method: as §2
[5] = Cytotoxicity against human HepG2(2.2.15) cells after 24 hrs by neutral red dye uptake assay; assay type: cell-based; settings: for CC50: hepg2 2.2.15, 24 h; for CC50 at 24 h: HepG2(2.2.15) cells
Summary of the method: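 Confluent chronically HBV-producing 2.2.15 cultures given nine consecutive daily doses of compound; neutral red dye uptake read 24 hr after the last dose.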

Plasma [6] = experiment: Metabolic stability in human plasma assessed as plasma esterase-induced compound deacetylation; assay type: ADME, cell-free
Plasma [7] = experiment: Protein binding in human plasma; assay type: ADME, cell-free
[8] = Inhibition of CYP450; assay type: ADME
Summary of the method: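 Screened for inhibition against a panel of 14 CYP isozymes.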

Blood = experiment: Metabolic stability in human blood after 1 hr; assay type: ADME, tissue-based
Summary of the method: (§3)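 Incubated 1 hour in human whole blood or plasma, then stability assessed.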

[9] = Metabolic stability in human liver microsomes assessed as compound remaining after 60 mins; assay type: ADME, Microsome; settings: read-out: Stability
Summary of the method: (§4)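 Incubated 60 minutes with human liver microsomes or S9 fraction; read-out is percent of parent compound remaining.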

Plasma [10] = experiment: Metabolic stability in human plasma after 1 hr; assay type: ADME, cell-free; summary of the method: as §3
[11] = Protein binding in plasma; assay type: ADME, cell-free; settings: read-out: PPB
[12] = Metabolic stability in human liver S9 fraction assessed as compound remaining after 60 mins; assay type: ADME, subcellular; settings: read-out: Stability; summary of the method: as §4

Structure (SMILES) | EC50 (Hepatitis B virus [1]) [µM] | EC90 (Hepatitis B virus [1]) [µM] | selectivity ratio [2] | EC50 (Hepatitis B virus [3]) [µM] | EC90 (Hepatitis B virus [3]) [µM] | selectivity ratio [4] | CC50 [5] [µM] | CC50 at 24 h [5] [µM] | also measured
CCOC(=O)Oc1ccccc1C(=O)Nc1ncc([N+](=O)[O-])s1 | 0.54 | 1.8 | 13 | 0.21 | 0.69 | 5.5 | 9.9 |  | 
O=C(Nc1ccc([N+](=O)[O-])cc1Cl)c1cc(Cl)ccc1O [NICLOSAMIDE] |  |  |  |  | > 10 |  |  | > 100 | 
CS(=O)(=O)c1csc(NC(=O)c2ccccc2O)n1 |  |  |  | > 10 | > 10 |  |  | > 100 | 
O=C(Nc1nc(-c2ccccc2)cs1)c1ccccc1O |  |  | 1 | 5.6 | 21 |  | 22 |  | 
O=C(Nc1ncc(F)s1)c1ccccc1O |  |  | 4.3 | 3.1 | 12 |  | 51 |  | 
O=C(Nc1ccc(Cl)cc1)c1ccccc1O |  |  |  | > 10 | > 10 |  |  | > 100 | 
Cc1cc([N+](=O)[O-])c(Cl)cc1NC(=O)c1ccccc1O | 0.66 | 1.7 | 122 | 0.28 | 0.73 | 52 | 89 |  | 
CS(=O)(=O)c1cnc(NC(=O)c2ccccc2O)s1 | > 10 |  |  | > 10 | > 10 |  |  | > 100 | 
O=C(Nc1ncc(Cl)s1)c1ccccc1O | 1 | 2.9 | 43 | 0.33 | 0.89 | 13 | 38 |  | 
Cc1cccc(C(=O)Nc2ncc(Br)s2)c1O | 7.6 | 22 | > 11 | 3.5 | 9 | > 4.5 |  | > 100 | 
O=C(Nc1nc(-c2ccccc2)cs1)c1cccc(Cl)c1O |  |  | > 166 | 0.15 | 0.6 |  |  | > 100 | 
O=C(Nc1ncc(Br)s1)c1cccc(Cl)c1O | 0.59 | 3.9 | 15 | 0.32 | 2 | 7.7 | 30 |  | 
CC(=O)Oc1ccccc1C(=O)Nc1ncc([N+](=O)[O-])s1 [NITAZOXANIDE] | 0.59 |  |  | 0.12 |  |  |  | > 100 | t1/2 (Plasma [6]): 6 min; PPB (Plasma [7]): > 95%
O=C(Nc1ncc(Br)s1)c1ccc(F)cc1O |  |  | 2.1 | 2.1 | 5.6 |  | 12 |  | 
CC(=O)Oc1ccccc1C(=O)Nc1cc(C(F)(F)F)cc(C(F)(F)F)c1 |  |  | > 7.1 | 3.8 | 14 |  |  | > 100 | 
Cc1ccc(C(=O)Nc2ncc(Cl)s2)c(O)c1 | 2.7 | 6.3 | > 30 | 1 | 3.3 | > 16 |  | 100 | 
O=C(Nc1ncc(-c2ccc(Cl)cc2)s1)c1ccccc1O | > 10 | > 10 |  | > 10 | > 10 |  |  | > 100 | 

Structure (SMILES) | EC50 (Hepatitis B virus [1]) [µM] | EC90 (Hepatitis B virus [1]) [µM] | selectivity ratio [2] | EC50 (Hepatitis B virus [3]) [µM] | EC90 (Hepatitis B virus [3]) [µM] | selectivity ratio [4] | CC50 [5] [µM] | CC50 at 24 h [5] [µM] | also measured
O=C(Nc1nccs1)c1ccccc1O |  |  |  | > 10 | > 10 |  | 16 |  | 
O=C(Nc1ncc(C(F)(F)F)s1)c1ccccc1O | 9.1 | 27 | > 9.1 | 3.8 | 11 | > 3.7 |  | > 100 | 
CC(=O)Oc1ccccc1C(=O)Nc1ccc(Cl)cc1 |  |  | 11 | 3.5 | 9.7 |  |  | > 100 | 
Cc1cccc(C(=O)Nc2nc(-c3ccccc3)cs2)c1O | 7.8 | 30 | > 137 | 0.22 | 0.73 | 3.3 |  | > 100 | 
CC(=O)Oc1ccccc1C(=O)Nc1ccc(I)cc1 | 0.73 | 3.3 | > 83 | 0.2 | 1.2 | > 30 |  | > 100 | 
CC(C)c1cnc(NC(=O)c2ccccc2O)s1 | > 10 | > 10 |  | > 10 | > 10 |  |  | > 100 | 
O=C(Nc1cc(C(F)(F)F)ccc1Cl)c1ccccc1O |  |  |  | 3.7 | 13 |  |  | > 100 | 
Cc1cccc(C(=O)Nc2ncc(Cl)s2)c1O | > 10 | > 10 |  | > 10 | > 10 |  | 100 |  | 
Cc1ccc(O)c(C(=O)Nc2ncc(Cl)s2)c1 | 0.9 | 2 | > 120 | 0.33 | 0.83 | > 51 |  | 100 | inhibition (INH) [8]: Not Active; Stability (Blood): Stable; remaining at 1 h [9]: 16%; Stability (Plasma [10]): Stable; fraction unbound [11]: < 0.01; remaining at 1 h [12]: 6%
O=C(Nc1ncc([N+](=O)[O-])s1)c1ccccc1O [TIZOXANIDE] | 0.46 | 1.2 | > 172 | 0.15 | 0.58 | > 83 |  | > 100 | PPB (Plasma [7]): > 95%
N#Cc1cnc(NC(=O)c2ccccc2O)s1 | 5.5 | 14 | > 11 | 3.2 | 9.4 | > 7.1 |  | > 100 | 
CC(=O)Oc1ccccc1C(=O)Nc1ccc(Br)cc1 | 2.1 | 6.8 | > 33 | 0.76 | 3 | > 15 |  | > 100 | 
O=C(Nc1ccc([N+](=O)[O-])cc1)c1ccccc1O |  |  |  | > 10 | > 10 |  |  | > 100 | 
O=C(Nc1ncc(Br)s1)c1ccccc1O | 2.9 | 8.7 | > 25 | 1.2 | 4 | > 12 |  | > 100 | 
CC(=O)Nc1cnc(NC(=O)c2ccccc2O)s1 | > 10 | > 10 |  | > 10 | > 10 |  |  | > 100 | 
O=C(Nc1ncc(Br)s1)c1cc(Cl)ccc1O | 3.5 | 11 | 41 | 0.21 | 1.1 | 4.1 | 45 |  | 
COC(=O)c1cnc(NC(=O)c2ccccc2O)s1 |  |  |  | > 10 | > 10 |  | 15 |  | 
